In ChEMBL document CHEMBL3580658, “Bisthiodiketopiperazines and Acorane Sesquiterpenes Produced by the Marine-Derived Fungus Penicillium adametzioides AS-53 on Different Culture Media” (J Nat Prod, 2015):
Values after ≈ are worked out from the molar mass of the structure shown.

How the values were obtained:
[1] = Cytotoxicity against human L02 cells by tetrazolium salt based quantitative colorimetric assay; assay type: functional, cell-based
HeLa = assay: Cytotoxicity against human HeLa cells by tetrazolium salt based quantitative colorimetric assay; assay type: functional, cell-based
[2] = Cytotoxicity against human SGC7901 cells by tetrazolium salt based quantitative colorimetric assay; assay type: functional, cell-based; conditions: SGC-7901
[3] = Cytotoxicity against mouse LM3 cells by tetrazolium salt based quantitative colorimetric assay; assay type: functional, cell-based
DU-145 = assay: Cytotoxicity against human DU145 cells by tetrazolium salt based quantitative colorimetric assay; assay type: functional, cell-based
[4] = Cytotoxicity against human HuH7 cells by tetrazolium salt based quantitative colorimetric assay; assay type: functional, cell-based; conditions: Huh-7
MCF7 = assay: Cytotoxicity against human MCF7 cells by tetrazolium salt based quantitative colorimetric assay; assay type: functional, cell-based
NCI-H446 = assay: Cytotoxicity against human NCI-H446 cells by tetrazolium salt based quantitative colorimetric assay; assay type: functional, cell-based
U-251 = assay: Cytotoxicity against human U251 cells by tetrazolium salt based quantitative colorimetric assay; assay type: functional, cell-based
HepG2 = assay: Cytotoxicity against human HepG2 cells by tetrazolium salt based quantitative colorimetric assay; assay type: functional, cell-based
SW480 = assay: Cytotoxicity against human SW480 cells by tetrazolium salt based quantitative colorimetric assay; assay type: functional, cell-based
A549 = assay: Cytotoxicity against human A549 cells by tetrazolium salt based quantitative colorimetric assay; assay type: functional, cell-based
SW1990 = assay: Cytotoxicity against human SW1990 cells by tetrazolium salt based quantitative colorimetric assay; assay type: functional, cell-based
Vibrio parahaemolyticus = assay: Antimicrobial activity against Vibrio parahaemolyticus QDIO-8 by XTT assay; assay type: functional
Summary of the method: (§1)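 Bacterial panel of two human-pathogenic and seven aquacultural strains, run by a previously described method. Chloramphenicol served as the positive control against bacteria.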

Gaeumannomyces graminis = assay: Antimicrobial activity against Gaeumannomyces graminis QDAU-3 by XTT assay; assay type: functional
Summary of the method: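 Plant-pathogenic fungus strain QDAU-3 was obtained from Qingdao Agricultural University and tested by a previously described method. Amphotericin B was the positive control against fungi.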

Artemia salina = assay: Cytotoxicity in brine shrimp; assay type: functional; conditions: read-out: LD50 (the source's name)
Aeromonas hydrophila = assay: Antimicrobial activity against Aeromonas hydrophila QDIO-1 by XTT assay; assay type: functional; summary of the method: as §1
Vibrio harveyi = assay: Antimicrobial activity against Vibrio harveyi QDIO-7 by XTT assay; assay type: functional; summary of the method: as §1
Staphylococcus aureus = assay: Antimicrobial activity against Staphylococcus aureus EMBLC-2 by XTT assay; assay type: functional; summary of the method: as §1

Compound	IC50 [1]	IC50 (HeLa)	IC50 [2]	IC50 [3]	IC50 (DU-145)	IC50 [4]	IC50 (MCF7)	IC50 (NCI-H446)	IC50 (U-251)	IC50 (HepG2)	IC50 (SW480)	IC50 (A549)	IC50 (SW1990)	MIC (Vibrio parahaemolyticus)	MIC (Gaeumannomyces graminis)	LC50 (Artemia salina)	MIC (Aeromonas hydrophila)	MIC (Vibrio harveyi)	MIC (Staphylococcus aureus)
C=C(C)[C@H]1[C@H](OC(C)=O)C[C@H](C)[C@@]12CC=C(CO)[C@@H](O)C2	> 10 µM	> 10 µM	> 10 µM	> 10 µM	> 10 µM	> 10 µM	> 10 µM	5 µM	> 10 µM	> 10 µM	> 10 µM	> 10 µM	> 10 µM						
COc1ccc([C@@H]2SS[C@@]34C[C@]5(O)[C@H](Cl)C=C[C@@H](O)[C@@H]5ON3C(=O)[C@@H]2N(C)C4=O)c(O)c1OC	> 10 µM	> 10 µM	> 10 µM	> 10 µM	> 10 µM	> 10 µM	> 10 µM	> 10 µM	> 10 µM	> 10 µM	> 10 µM	> 10 µM	> 10 µM	8 µg/mL (≈ 15.1 µM)	16 µg/mL (≈ 30.1 µM)	4.8 µM	8 µg/mL (≈ 15.1 µM)	32 µg/mL (≈ 60.3 µM)	8 µg/mL (≈ 15.1 µM)
COc1cc2c(c(OC)c1OC)-c1ccc(OC)c(=O)cc1[C@@H](NC(C)=O)CC2 [COLCHICINE]																8.1 µM			
COc1ccc([C@@H]2SS[C@@]34C[C@]5(O)[C@H](O)C=C[C@@H](O)[C@@H]5ON3C(=O)[C@@H]2N(C)C4=O)c(O)c1OC	> 10 µM	> 10 µM	> 10 µM	> 10 µM	> 10 µM	> 10 µM	> 10 µM	> 10 µM	> 10 µM	> 10 µM	> 10 µM	> 10 µM	> 10 µM						64 µg/mL (≈ 125 µM)
C=C(C)[C@H]1[C@H](OC(C)=O)C[C@H](C)[C@@]12CC=C(C)[C@@H](O)C2	> 10 µM	> 10 µM	> 10 µM	> 10 µM	> 10 µM	> 10 µM	> 10 µM	> 10 µM	> 10 µM	> 10 µM	> 10 µM	> 10 µM	> 10 µM						
